Source: ChEMBL document CHEMBL1129275, “Synthesis and in vitro and in vivo characteristics of an iodinated analogue of the beta-adrenoceptor antagonist carazolol” (J Med Chem, 1996)

Key:
[1] = test system: Oryctolagus cuniculus; experiment: Cerebral biodistribution pattern of [123I]- ligand was evaluated in thalamus of anesthetized rabbit after Intravenous injection of 50 uCi after 6 hr; format: ADME, organism-based; settings: in vivo
How it was run: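 Male New Zealand white rabbits (2.5–3.5 kg) anesthetized with xylazine 5 mg/kg plus ketamine 30 mg/kg im; 50 uCi radioligand (specific activity > 5000 Ci/mmol) given iv via ear vein. Euthanized by pentobarbital 200 mg/kg im at set times up to 24 h (n = 3/time point). Brain regions weighed and gamma-counted, decay-corrected, expressed as % ID x kg body weight/g tissue, mean ± SEM.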

[2] = test system: Oryctolagus cuniculus; experiment: Cerebral biodistribution pattern of [123I]- ligand was evaluated in thalamus of anesthetized rabbit after Intravenous injection of 50 uCi after 2 hr; format: ADME, organism-based; settings: in vivo
How it was run: (§1)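 Male New Zealand white rabbits (2.5–3.5 kg), anesthetized with xylazine 5 mg/kg plus ketamine 30 mg/kg im, given 50 µCi radioligand (specific activity >5000 Ci/mmol) iv via ear vein. Euthanized at set times by pentobarbital 200 mg/kg im, n = 3/time point. Organs removed and weighed, gamma-counted, decay/weight corrected; expressed as % ID x kg body weight/g tissue, mean ± SEM.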

[3] = test system: Oryctolagus cuniculus; experiment: Biodistribution pattern of [123I]- ligand was evaluated in left atrial muscle of anesthetized rabbit after Intravenous injection of 50 uCi after 24 hr; format: ADME, organism-based, Muscle tissue; settings: in vivo
How it was run: (§2)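 Male New Zealand white rabbits, 2.5–3.5 kg, anesthetized with 5 mg/kg xylazine plus 30 mg/kg ketamine im. Each received 50 uCi radioligand (specific activity > 5000 Ci/mmol) iv via ear vein. Animals were killed with 200 mg/kg pentobarbital im at the set time. Blood was drawn by intracardiac puncture and organs weighed. Gamma counting was decay-corrected, expressed as %ID x kg body weight/g tissue, mean ± SEM, n = 3/time point.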

[4] = test system: Oryctolagus cuniculus; experiment: Cerebral biodistribution pattern of [123I]- ligand was evaluated in pituitary gland of anesthetized rabbit after Intravenous injection of 50 uCi after 24 hr; format: ADME, organism-based; settings: in vivo; how it was run: as §1
[5] = test system: Oryctolagus cuniculus; experiment: Cerebral biodistribution pattern of [123I]- ligand was evaluated in pituitary gland of anesthetized rabbit after Intravenous injection of 50 uCi after 1 hr; format: ADME, organism-based; settings: in vivo; how it was run: as §1
[6] = test system: Oryctolagus cuniculus; experiment: Cerebral biodistribution pattern of [123I]- ligand was evaluated in thalamus of anesthetized rabbit after Intravenous injection of 50 uCi after 4 hr; format: ADME, organism-based; settings: in vivo; how it was run: as §1
[7] = test system: Oryctolagus cuniculus; experiment: Cerebral biodistribution pattern of [123I]- ligand was evaluated in cerebellum of anesthetized rabbit after Intravenous injection of 50 uCi after 4 hr; format: ADME, organism-based; settings: in vivo; how it was run: as §1
[8] = test system: Oryctolagus cuniculus; experiment: Biodistribution pattern of [123I]- ligand was evaluated in liver of anesthetized rabbit after Intravenous injection of 50 uCi after 30 min; format: ADME, organism-based; settings: in vivo, 0.5 h; how it was run: as §2
[9] = test system: Oryctolagus cuniculus; experiment: Biodistribution pattern of [123I]- ligand was evaluated in intestine of anesthetized rabbit after Intravenous injection of 50 uCi after 4 hr; format: ADME, organism-based; settings: in vivo; how it was run: as §2
[10] = test system: Oryctolagus cuniculus; experiment: Biodistribution pattern of [123I]- ligand was evaluated in fat of anesthetized rabbit after Intravenous injection of 50 uCi after 2 hr; format: ADME, organism-based, Adipose tissue; settings: in vivo; how it was run: as §2
[11] = test system: Oryctolagus cuniculus; experiment: Cerebral biodistribution pattern of [123I]- ligand was evaluated in hypothalamus of anesthetized rabbit after Intravenous injection of 50 uCi after 6 hr; format: ADME, organism-based; settings: in vivo; how it was run: as §1
[12] = test system: Oryctolagus cuniculus; experiment: Biodistribution pattern of [123I]- ligand was evaluated in kidney of anesthetized rabbit after Intravenous injection of 50 uCi after 6 hr; format: ADME, organism-based; settings: in vivo; how it was run: as §2
[13] = test system: Oryctolagus cuniculus; experiment: Cerebral biodistribution pattern of [123I]- ligand was evaluated in thalamus of anesthetized rabbit after Intravenous injection of 50 uCi after 30 min; format: ADME, organism-based; settings: in vivo, 0.5 h; how it was run: as §1
[14] = test system: Oryctolagus cuniculus; experiment: Biodistribution pattern of [123I]- ligand was evaluated in liver of anesthetized rabbit after Intravenous injection of 50 uCi after 2 hr; format: ADME, organism-based; settings: in vivo; how it was run: as §2
[15] = test system: Oryctolagus cuniculus; experiment: Biodistribution pattern of [123I]- ligand was evaluated in lung of anesthetized rabbit after Intravenous injection of 50 uCi after 4 hr; format: ADME, organism-based; settings: in vivo; how it was run: as §2
[16] = test system: Oryctolagus cuniculus; experiment: Biodistribution pattern of [123I]- ligand was evaluated in intestine of anesthetized rabbit after Intravenous injection of 50 uCi after 2 hr; format: ADME, organism-based; settings: in vivo; how it was run: as §2
[17] = test system: Oryctolagus cuniculus; experiment: Biodistribution pattern of [123I]- ligand was evaluated in lung of anesthetized rabbit after Intravenous injection of 50 uCi after 30 min; format: ADME, organism-based; settings: in vivo, 0.5 h; how it was run: as §2
[18] = test system: Oryctolagus cuniculus; experiment: Biodistribution pattern of [123I]- ligand was evaluated in blood of anesthetized rabbit after Intravenous injection of 50 uCi after 4 hr; format: ADME, organism-based; settings: in vivo; how it was run: as §2
[19] = test system: Oryctolagus cuniculus; experiment: Biodistribution pattern of [123I]- ligand was evaluated in right ventricular muscle of anesthetized rabbit after Intravenous injection of 50 uCi after 2 hr; format: ADME, organism-based, Muscle tissue; settings: in vivo; how it was run: as §1
[20] = test system: Oryctolagus cuniculus; experiment: […] biodistribution pattern of [123I]- ligand was evaluated in kidney of anesthetized rabbit after Intravenous injection of 50 uCi after 2 hr; format: ADME, organism-based; settings: in vivo; how it was run: as §1
[21] = test system: Oryctolagus cuniculus; experiment: Cerebral biodistribution pattern of [123I]- ligand was evaluated in thalamus of anesthetized rabbit after Intravenous injection of 50 uCi after 24 hr; format: ADME, organism-based; settings: in vivo; how it was run: as §1
[22] = test system: Oryctolagus cuniculus; experiment: Biodistribution pattern of [123I]- ligand was evaluated in liver of anesthetized rabbit after Intravenous injection of 50 uCi after 1 hr; format: ADME, organism-based; settings: in vivo; how it was run: as §2
[23] = test system: Oryctolagus cuniculus; experiment: Cerebral biodistribution pattern of [123I]- ligand was evaluated in cerebellum of anesthetized rabbit after Intravenous injection of 50 uCi after 24 hr; format: ADME, organism-based; settings: in vivo; how it was run: as §1
[24] = test system: Oryctolagus cuniculus; experiment: Biodistribution pattern of [123I]- ligand was evaluated in right ventricular muscle of anesthetized rabbit after Intravenous injection of 50 uCi after 30 min; format: ADME, organism-based, Muscle tissue; settings: in vivo, 0.5 h; how it was run: as §1
[25] = test system: Oryctolagus cuniculus; experiment: Biodistribution pattern of [123I]- ligand was evaluated in fat of anesthetized rabbit after Intravenous injection of 50 uCi after 4 hr; format: ADME, organism-based, Adipose tissue; settings: in vivo; how it was run: as §2
[26] = test system: Oryctolagus cuniculus; experiment: Cerebral biodistribution pattern of [123I]- ligand was evaluated in hypothalamus of anesthetized rabbit after Intravenous injection of 50 uCi after 4 hr; format: ADME, organism-based; settings: in vivo; how it was run: as §1
[27] = test system: Oryctolagus cuniculus; experiment: Biodistribution pattern of [123I]- ligand was evaluated in right atrial muscle of anesthetized rabbit after Intravenous injection of 50 uCi after 2 hr; format: ADME, organism-based, Muscle tissue; settings: in vivo; how it was run: as §1
[28] = test system: Oryctolagus cuniculus; experiment: Biodistribution pattern of [123I]- ligand was evaluated in spleen of anesthetized rabbit after Intravenous injection of 50 uCi after 30 min; format: ADME, organism-based; settings: in vivo, 0.5 h; how it was run: as §1
[29] = test system: Oryctolagus cuniculus; experiment: Biodistribution pattern of [123I]- ligand was evaluated in right ventricular muscle of anesthetized rabbit after Intravenous injection of 50 uCi after 4 hr; format: ADME, organism-based, Muscle tissue; settings: in vivo; how it was run: as §1
[30] = test system: Oryctolagus cuniculus; experiment: Biodistribution pattern of [123I]- ligand was evaluated in muscle of anesthetized rabbit after Intravenous injection of 50 uCi after 1 hr; format: ADME, organism-based, Muscle tissue; settings: in vivo; how it was run: as §2
[31] = test system: Oryctolagus cuniculus; experiment: Biodistribution pattern of [123I]- ligand was evaluated in right ventricular muscle of anesthetized rabbit after Intravenous injection of 50 uCi after 24 hr; format: ADME, organism-based, Muscle tissue; settings: in vivo; how it was run: as §1
[32] = test system: Oryctolagus cuniculus; experiment: Biodistribution pattern of [123I]- ligand was evaluated in fat of anesthetized rabbit after Intravenous injection of 50 uCi after 24 hr; format: ADME, organism-based, Adipose tissue; settings: in vivo; how it was run: as §2
[33] = test system: Oryctolagus cuniculus; experiment: Cerebral biodistribution pattern of [123I]- ligand was evaluated in striatum of anesthetized rabbit after Intravenous injection of 50 uCi after 6 hr; format: ADME, organism-based; settings: in vivo; how it was run: as §1
[34] = test system: Oryctolagus cuniculus; experiment: Biodistribution pattern of [123I]- ligand was evaluated in left ventricular muscle of anesthetized rabbit after Intravenous injection of 50 uCi after 30 min; format: ADME, organism-based, Muscle tissue; settings: in vivo, 0.5 h; how it was run: as §2
[35] = test system: Oryctolagus cuniculus; experiment: Cerebral biodistribution pattern of [123I]- ligand was evaluated in striatum of anesthetized rabbit after Intravenous injection of 50 uCi after 1 hr; format: ADME, organism-based; settings: in vivo; how it was run: as §1

ID x kg of body weight/g of tissue [1]: 0.03% | ID x kg of body weight/g of tissue [2]: 0.05% | ID x kg of body weight/g of tissue [3]: 0.03% | ID x kg of body weight/g of tissue [4]: 0.03% | ID x kg of body weight/g of tissue [5]: 0.11% | ID x kg of body weight/g of tissue [6]: 0.03% | ID x kg of body weight/g of tissue [7]: 0.13% | ID x kg of body weight/g of tissue [8]: 0.19% | ID x kg of body weight/g of tissue [9]: 0.06% | ID x kg of body weight/g of tissue [10]: 0.04% | ID x kg of body weight/g of tissue [11]: 0.03% | ID x kg of body weight/g of tissue [12]: 0.04% | ID x kg of body weight/g of tissue [13]: < 0.1% | ID x kg of body weight/g of tissue [14]: 0.09% | ID x kg of body weight/g of tissue [15]: 0.82% | ID x kg of body weight/g of tissue [16]: 0.13% | ID x kg of body weight/g of tissue [17]: < 1.74% | ID x kg of body weight/g of tissue [18]: 0.01% | ID x kg of body weight/g of tissue [19]: 0.18% | ID x kg of body weight/g of tissue [20]: 0.11% | ID x kg of body weight/g of tissue [21]: 0.02% | ID x kg of body weight/g of tissue [22]: 0.13% | ID x kg of body weight/g of tissue [23]: 0.07% | ID x kg of body weight/g of tissue [24]: < 0.21% | ID x kg of body weight/g of tissue [25]: 0.02% | ID x kg of body weight/g of tissue [26]: 0.03% | ID x kg of body weight/g of tissue [27]: 0.13% | ID x kg of body weight/g of tissue [28]: 0.41% | ID x kg of body weight/g of tissue [29]: 0.12% | ID x kg of body weight/g of tissue [30]: 0.07% | ID x kg of body weight/g of tissue [31]: 0.02% | ID x kg of body weight/g of tissue [32]: 0.01% | ID x kg of body weight/g of tissue [33]: 0.04% | ID x kg of body weight/g of tissue [34]: < 0.26% | ID x kg of body weight/g of tissue [35]: 0.07%
SMILES: CC(C)(/C=C/I)NC[C@H](O)COc1cccc2[nH]c3ccccc3c12
